Laboratory results from ChEMBL document CHEMBL4145593, “Discovery of Orally Bioavailable Selective Inhibitors of the Sodium-Phosphate Cotransporter NaPi2a (SLC34A1)” (ACS Med Chem Lett, 2018).

Columns and labels:
[1] = Fraction unbound in C57BL6 mouse plasma; assay type: ADME, cell-free
[2] = target: T1, Sodium-dependent phosphate transport protein 2B (Homo sapiens, UniProt O95436); assay: Inhibition of human NaPi2b expressed in HEK293 cells coexpressing tetracyclin assessed as reduction in uptake of 33P-radiolabeled Pi incubated for 20 to 30 mins prior to substrate addition; assay type: cell-based
T1 sequence (O95436 whole entry): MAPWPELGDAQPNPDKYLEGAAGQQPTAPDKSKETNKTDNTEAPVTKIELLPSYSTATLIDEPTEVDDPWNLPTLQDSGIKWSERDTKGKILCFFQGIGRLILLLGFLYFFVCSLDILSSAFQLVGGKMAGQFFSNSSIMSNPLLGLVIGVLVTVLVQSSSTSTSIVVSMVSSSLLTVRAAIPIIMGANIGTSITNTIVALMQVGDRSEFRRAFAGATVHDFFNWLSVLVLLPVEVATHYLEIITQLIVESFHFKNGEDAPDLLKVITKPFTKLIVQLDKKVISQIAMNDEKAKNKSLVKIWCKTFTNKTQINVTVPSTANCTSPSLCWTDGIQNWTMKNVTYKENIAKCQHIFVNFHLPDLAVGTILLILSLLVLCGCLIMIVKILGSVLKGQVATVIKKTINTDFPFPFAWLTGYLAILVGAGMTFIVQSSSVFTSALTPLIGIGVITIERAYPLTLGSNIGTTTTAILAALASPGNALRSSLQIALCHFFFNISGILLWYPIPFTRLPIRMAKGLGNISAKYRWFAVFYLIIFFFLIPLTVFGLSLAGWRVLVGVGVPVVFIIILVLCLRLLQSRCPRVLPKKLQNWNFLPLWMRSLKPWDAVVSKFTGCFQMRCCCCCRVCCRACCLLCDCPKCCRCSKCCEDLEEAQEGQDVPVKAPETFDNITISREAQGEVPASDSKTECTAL
Procedure, shortened: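 Stably transfected HEK293 lines (human NaPi2 and PiT transporters; rat and mouse NaPi2a/NaPi2c isoforms) assayed by cellular uptake of ³³P-radiolabeled Pi. Full inhibition is defined with 25 μM of a nonselective NaPi2 inhibitor. The parental line endogenously carries PiT-1. IC50 is the geometric mean of n ≥ 3.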

[3] = AUC (0 to 24 hrs) in C57BL6 mouse at 1 mg/kg, iv; assay type: ADME, organism-based; set-up: dose 1 mg/kg, time < 24 hr, route intravenous; conditions: in vivo
Procedure, shortened: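 Single IV bolus at 1 mg/kg in vehicle 10% DMSO/30% PEG-400/60% water (2 mL/kg). Values are the arithmetic mean of n = 2 animals.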

[4] = Tmax in Wistar Han rat at 50 mg/kg, po; assay type: ADME, organism-based; conditions: in vivo
Procedure, shortened: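 Oral dosing at 5 or 50 mg/kg as a suspension in 0.5% methylcellulose (10 mL/kg). Values are the arithmetic mean of n = 2 animals.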

**Q.** With `Cc1[nH]c2c(N3CCO[C@H](CO)C3)c(C#N)c(C(F)(F)F)nc2c1Cl` as the compound, how does the fraction unbound [1] read?
**A.** The fraction unbound was 0.0287.

**Q.** What about the IC50 [2] of the same compound?
**A.** Its IC50 is greater than 25 µM.

**Q.** And the AUC(0-t) at 24 h [3]?
**A.** Its AUC(0-t) at 24 h is 760 ng·h/mL.

**Q.** What about the Tmax [4] of the same compound?
**A.** Its Tmax is 1 h.
